An excerpt weighted towards active compounds, which were near 1.4% of everything screened.
m-calpain inh = inhibitors of pig calpain II | purified calpain II, fluorogenic peptide substrate, 30 min | inhibition, % at 16 µM | 220,000 compounds, 0.37% hits | AID 1236;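 active = inhibition above about 50%, limit read from the data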
FXIa inh 1536 = blocks human coagulation factor XIa protease activity; P03951; AID 798; inhibition, % at 5 µM; 220,000 compounds, 0.14% hits; purified FXIa, Boc-Glu-Ala-Arg-AMC fluorogenic substrate;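 active = inhibition of at least 40%; inactive = inhibition below 40%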;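 also: fluorescence of freed AMC excited at 355 nm; 0% = enzyme without compound and 100% = no enzyme blank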
Target sequence (P03951 19-387 limits assumed): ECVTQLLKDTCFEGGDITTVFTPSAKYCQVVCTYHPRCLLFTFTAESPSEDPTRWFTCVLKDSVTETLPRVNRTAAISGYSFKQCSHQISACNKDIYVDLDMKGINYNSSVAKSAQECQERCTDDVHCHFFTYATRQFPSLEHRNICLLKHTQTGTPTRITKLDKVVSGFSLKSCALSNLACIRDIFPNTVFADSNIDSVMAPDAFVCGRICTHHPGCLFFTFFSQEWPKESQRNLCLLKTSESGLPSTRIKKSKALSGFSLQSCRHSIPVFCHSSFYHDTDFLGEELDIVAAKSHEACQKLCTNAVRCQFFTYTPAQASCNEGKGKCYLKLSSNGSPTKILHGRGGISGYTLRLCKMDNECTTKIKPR
Target sequence (P03951 388-625 limits assumed): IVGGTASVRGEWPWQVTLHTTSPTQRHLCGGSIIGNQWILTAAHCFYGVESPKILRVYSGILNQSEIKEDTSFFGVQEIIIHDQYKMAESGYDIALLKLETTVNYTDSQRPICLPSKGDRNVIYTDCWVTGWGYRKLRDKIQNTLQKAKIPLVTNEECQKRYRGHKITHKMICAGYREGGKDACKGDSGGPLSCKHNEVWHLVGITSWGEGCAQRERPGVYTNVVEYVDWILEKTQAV
thrombin 1536 = inhibitors of human thrombin. P00734. alpha-thrombin, Boc-VPR-AMC fluorogenic substrate cleavage. inhibition, % at 5 µM. 220,000 compounds, 0.26% hits;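 active = inhibition at or above 40%; inactive = inhibition below 40%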;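 also: 0% = enzyme with no compound and 100% = wells without enzyme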
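Material: human alpha-thrombin protein; Also added: Boc-VPR-AMC substrate, 15 µM final; Timing: enzyme reaction carried out at room temperature; Signal: fluorescence, ex 355 nm, em 460 nm; Measure: % inhibition of thrombin; Controls: enzyme without compound as high, wells lacking enzyme as low.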
hK5 inh = kallikrein 5 (human) inhibition; Q9Y337; recombinant hK5, fluorogenic AMC substrate cleavage; inhibition, % at 5 µM; 210,000 compounds, 0.59% hits;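 active = inhibition of 40% or more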;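 also: 0% = enzyme controls without compound and 100% = no-enzyme blanks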
FXIIa inh 1536 = inhibitors of human coagulation factor XIIa | P00748 | purified FXIIa, Boc-QGR-AMC fluorogenic substrate, 2 h | inhibition, % at 5 µM | 220,000 compounds, 0.3% hits; in the data active = inhibition above about 40%;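 also: 0% = enzyme with no compound and 100% = blank without enzyme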
* = called active by the depositor; . = no result shown.

SMILES | m-calpain inh | FXIa inh 1536 | thrombin 1536 | hK5 inh | FXIIa inh 1536
CCOC(=O)c1cnc(SC2CCc3ccccc3C2=O)nc1N (stereo unspecified) | 59* | 0 | -5 | -22 | 9
Cc1cccc(C)c1-n1nnnc1C1(Nc2ccccc2)CCCCC1 | 33 | -13 | -1 | -18 | -1
C=C(C)CNC(=S)N/N=C/c1ccc(NC(C)=O)cc1 | 62* | -5 | -10 | -2 | 4
COC(=O)c1ccccc1NC(=O)CN(C)S(=O)(=O)c1ccc(OC)cc1 | 20 | 2 | 1 | -3 | 10
CCCCn1c(-c2csc3c2CCC(C)C3)n[nH]c1=S (stereo unspecified) | 66* | -1 | -3 | -22 | 21
OCC1(CCc2ccccc2)CCN(Cc2ccccc2Cl)CC1 | 15 | 4 | 4 | . | 11
CN(CC(=O)O)S(=O)(=O)c1ccc2c(c1)NC(=O)CC(=O)N2 | 5 | -6 | -7 | -4 | -2
Cc1ccccc1Nc1scc(-c2ccc(Cl)cc2)[n+]1-c1ccccc1C | 50* | -3 | -15 | -3 | 2
C/C(=N\NC(=O)CCn1nnc2ccccc21)c1cccs1 | 9 | 11 | 24 | 19 | 43*
Cc1ccc(OCc2n[nH]c(=S)n2C2CCCCC2)cc1 | 61* | -7 | -9 | -25 | -9
COc1ccc(/C=C2\CCCC3C2=NN(C(=O)COC(=O)CNC(=O)c2ccccc2)C3c2ccc(OC)cc2)cc1 (stereo unspecified) | -87 | 2 | 13 | 47* | 16
CC(=O)Nc1ccc(Cc2nc3ccccc3[nH]2)cc1 | -28 | -1 | -4 | 2 | 5
COC(=O)CS(=O)(=O)c1ccsc1C(=O)Nc1ccc(F)cc1 | -11 | -2 | -8 | -5 | 8
O=C(c1ccc(N2CCCCC2)c([N+](=O)[O-])c1)N(c1ccccn1)c1ccccn1 | 28 | 1 | 43* | 3 | 9
CC(NC(=O)c1ccc(F)cc1)c1ccc(F)cc1 (stereo unspecified) | 15 | 1 | -11 | -18 | 6
CC(Sc1nc2c(cc1C#N)CCCCC2)C(=O)O (stereo unspecified) | -12 | 1 | -3 | 18 | 12
O=C(CCNC(=O)c1ccc(Br)o1)NC1CCCC1 | -12 | -2 | -4 | 1 | 9
CC(CCc1ccccc1)NC(=O)CSc1cccc[n+]1[O-] (stereo unspecified) | 53* | -1 | -5 | -3 | 8
CCCCNC(=O)c1cc2ccccc2s1 | 32 | 29 | 28 | 24 | 22
Cc1ccc(-c2nc(CN(C)Cc3cccc4cnccc34)c(C)o2)s1 | 6 | 5 | 1 | . | 12
O=C(N[C@H](C(=O)O)c1ccccc1)C1CCC(Cn2nnc3ccccc3c2=O)CC1 (stereo partly specified) | 17 | 28 | 10 | 18 | 43*
Cc1ccccc1NC(NC(=O)c1cccnc1)C(Cl)(Cl)Cl (stereo unspecified) | 26 | -4 | -5 | 2 | 5
CCCn1c(=S)[nH]c2cc(C(=O)N3CCc4ccccc4C3)ccc2c1=O | 57* | -1 | -10 | 1 | 5
CN(Cc1cn(C)nc1-c1cccc(Cl)c1)C1CCOCC1 | 15 | 8 | 9 | 12 | 11
CSc1ccc(NC(=O)Nc2ccc(C(=O)NCC(=O)O)cc2)cc1 | 17 | -2 | -8 | 64* | 2
SMILES | m-calpain inh | FXIa inh 1536 | thrombin 1536 | hK5 inh | FXIIa inh 1536
COc1ccc(S(=O)(=O)NCc2c(-c3ccccc3)noc2C)c(OC)c1 | 8 | 59* | 10 | 31 | 29
Cc1ccc(NC(=O)COc2cccc(/C=C3\SC(=S)N(CCC(=O)O)C3=O)c2)cc1Cl | 76* | 4 | 2 | 11 | 13
CN(C)c1ccc(N=Nc2ccccc2C(=O)OCC(=O)NCC2CCCCC2)cc1 | 45 | 7 | 11 | 48* | 21
CCCCNC(=O)C1COc2ccccc2O1 (stereo unspecified) | 15 | -1 | 2 | -3 | 10
Cc1cccc(OCC(O)CN2CC3(C)CC2CC(C)(C)C3)c1 (stereo unspecified) | -3 | 64* | 3 | -10 | 12
CN(C)S(=O)(=O)N1CCN(c2ccc([N+](=O)[O-])c(NC3CC3)c2)CC1 | 9 | -4 | -8 | -1 | 4
CSc1ncccc1C(=O)Nc1nnc(C2CC2)s1 | 8 | -4 | 1 | -13 | -1
CCC(C)NC(=O)COc1ccc(OCc2ccccc2)cc1 (stereo unspecified) | -4 | -7 | -25 | -4 | 10
CN(C)c1cccc(C(=O)OCC(=O)Nc2ccccc2-c2ccccc2)c1 | -13 | -6 | -12 | -6 | 7
COc1ccc(OC)c(S(=O)(=O)N2CCCC(C)C2)c1 (stereo unspecified) | 17 | 49* | -4 | -4 | 33
